Experimental data from ChEMBL document CHEMBL4346672, “Antimicrobial and KPC/AmpC inhibitory activity of functionalized benzosiloxaboroles” (Eur J Med Chem, 2019).
≈ marks a conversion by molar mass, not a printed value. Calls of active or inactive are those of the source. The calls are words filed in the database; no cut-off is given here.

These compounds were tested on Candida tropicalis (assay: Antifungal activity against Candida tropicalis IBA 171 assessed as decrease in fungal cell growth at 0.78 to 12.5 mg/L incubated for 24 hrs by CLSI broth dilution method). Conditions: IBA 171, 24 h.
Format: functional
Outline: (§1)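 Yeast broth dilution in RPMI 1640 with 2% glucose, compounds in DMSO. Yeasts pre-grown on Sabouraud dextrose agar. Growth read after 35 °C, 24 h.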

MIC [µg/mL] | Compound
100 (≈ 413 µM) | C[Si]1(C)OB(O)c2cc(F)c(C=O)c(F)c21
> 400 | C[Si]1(C)OB(O)c2cc(F)c(CO)c(F)c21

Second part, the compound before the results:

Compound | MIC [µg/mL]
C[Si]1(C)OB(O)c2ccc(F)cc21 | 12.5 (≈ 63.8 µM)
C[Si]1(C)OB(O)c2cc(C=O)cc(F)c21 | 200 (≈ 893 µM)
C[Si]1(C)OB(O)c2cc(B(O)O)cc(F)c21 | 400 (≈ 1670 µM)
C[Si]1(C)OB(O)c2ccc(Cl)cc21 | 6.25 (≈ 29.4 µM)

These compounds were tested on Staphylococcus epidermidis (assay: Antibacterial activity against Staphylococcus epidermidis ATCC 12228 measured after 18 hrs by CLSI broth dilution method). Conditions: ATCC 12228, 18 h.
Format: functional
Outline: (§2)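 Broth MIC in Mueller-Hinton II broth following CLSI, compounds dissolved in DMSO. Strains subcultured twice on tryptic soy agar before testing. Growth read after 35 °C, 18 h.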

MIC [µg/mL] | Compound
100 (≈ 413 µM) | C[Si]1(C)OB(O)c2cc(F)c(C=O)c(F)c21
200 (≈ 819 µM) | C[Si]1(C)OB(O)c2cc(F)c(CO)c(F)c21

Continued, compound first:

Compound | MIC [µg/mL]
C[Si]1(C)OB(O)c2ccc(F)cc21 | 50 (≈ 255 µM)
C[Si]1(C)OB(O)c2cc(C=O)cc(F)c21 | 50 (≈ 223 µM)
C[Si]1(C)OB(O)c2cc(B(O)O)cc(F)c21 | 50 (≈ 208 µM)
C[Si]1(C)OB(O)c2ccc(Cl)cc21 | 25 (≈ 118 µM)

What follows are compounds tested on Pseudomonas aeruginosa (assay: Antibacterial activity against Pseudomonas aeruginosa ATCC 27853 assessed as fold reduction of MIC in presence of efflux pump inhibitor PAbetaN incubated for 18 hrs microdilution method). Conditions: not given.
Format: functional
Outline: (§3)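 MICs determined with and without PAβN at 50 mg/L in Mueller-Hinton broth containing 1 mM MgSO₄. 2-fold serial dilutions per CLSI. Fold change taken from the paired MICs after 35 °C, 18 h.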

Compound | fold change (FC)
C[Si]1(C)OB(O)c2ccc(F)cc21 | 16
C[Si]1(C)OB(O)c2cc(C=O)cc(F)c21 | 4
C[Si]1(C)OB(O)c2cc(F)c(C=O)c(F)c21 | 8
C[Si]1(C)OB(O)c2cc(B(O)O)cc(F)c21 | 2
C[Si]1(C)OB(O)c2cc(F)c(CO)c(F)c21 | 4
C[Si]1(C)OB(O)c2ccc(Cl)cc21 | 32

What follows are compounds tested on Saccharomyces cerevisiae (assay: Antifungal activity against Saccharomyces cerevisiae ATCC 9763 assessed as decrease in fungal cell growth at 0.78 to 12.5 mg/L incubated for 24 hrs by CLSI broth dilution method). Conditions: ATCC 9763, 24 h.
Format: functional
Outline: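 Yeast strain subcultured on Sabouraud dextrose agar for 24–48 h at 30 °C before testing. Compounds dissolved in DMSO.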

MIC [µg/mL] | Compound
50 (≈ 207 µM) | C[Si]1(C)OB(O)c2cc(F)c(C=O)c(F)c21
400 (≈ 1640 µM) | C[Si]1(C)OB(O)c2cc(F)c(CO)c(F)c21

The remaining lines, values behind:

Compound | MIC [µg/mL]
C[Si]1(C)OB(O)c2ccc(F)cc21 | 1.56 (≈ 7.97 µM)
C[Si]1(C)OB(O)c2cc(C=O)cc(F)c21 | 200 (≈ 893 µM)
C[Si]1(C)OB(O)c2cc(B(O)O)cc(F)c21 | 400 (≈ 1670 µM)
C[Si]1(C)OB(O)c2ccc(Cl)cc21 | 6.25 (≈ 29.4 µM)

These compounds were tested on Pichia kudriavzevii (assay: Antifungal activity against Candida krusei ATCC 6258 assessed as decrease in fungal cell growth at 0.78 to 12.5 mg/L incubated for 24 hrs by CLSI broth dilution method). Conditions: ATCC 6258, 24 h.
Format: functional
Outline: as §1

MIC [µg/mL] | Compound
25 (≈ 103 µM) | C[Si]1(C)OB(O)c2cc(F)c(C=O)c(F)c21
400 (≈ 1640 µM) | C[Si]1(C)OB(O)c2cc(F)c(CO)c(F)c21

Further lines, the compound ahead of its results:

Compound | MIC [µg/mL]
C[Si]1(C)OB(O)c2ccc(F)cc21 | 12.5 (≈ 63.8 µM)
C[Si]1(C)OB(O)c2cc(C=O)cc(F)c21 | > 400
C[Si]1(C)OB(O)c2cc(B(O)O)cc(F)c21 | 50 (≈ 208 µM)
C[Si]1(C)OB(O)c2ccc(Cl)cc21 | 25 (≈ 118 µM)

Each compound was assayed on Enterobacter cloacae (assay: Antibacterial activity against Enterobacter cloacae DSM 6234 assessed as diameter of zone inhibition measured after 18 hrs by CLSI disc diffusion method). Conditions: not given.
Format: functional
Outline: (§4)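 Disc diffusion on Mueller-Hinton II agar. Compounds dissolved in DMSO. Strains stored at -80 °C and subcultured twice on tryptic soy agar before testing. Inhibition zones read after 35 °C, 18 h.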

Compound | diameter of the inhibition zone (DIZ)
C[Si]1(C)OB(O)c2ccc(F)cc21 | inactive
C[Si]1(C)OB(O)c2cc(C=O)cc(F)c21 | inactive
C[Si]1(C)OB(O)c2cc(F)c(C=O)c(F)c21 | inactive
C[Si]1(C)OB(O)c2cc(B(O)O)cc(F)c21 | inactive
C[Si]1(C)OB(O)c2cc(F)c(CO)c(F)c21 | inactive
C[Si]1(C)OB(O)c2ccc(Cl)cc21 | inactive

What follows are compounds tested on Enterobacter cloacae (assay: Antibacterial activity against Enterobacter cloacae DSM 6234 assessed as fold reduction of MIC in presence of efflux pump inhibitor PAbetaN incubated for 18 hrs by broth microdilution method). Conditions: not given.
Format: functional
Outline: as §3

Compound | fold change (FC)
C[Si]1(C)OB(O)c2ccc(F)cc21 | 32
C[Si]1(C)OB(O)c2cc(C=O)cc(F)c21 | 16
C[Si]1(C)OB(O)c2cc(F)c(C=O)c(F)c21 | 16
C[Si]1(C)OB(O)c2cc(B(O)O)cc(F)c21 | 32
C[Si]1(C)OB(O)c2cc(F)c(CO)c(F)c21 | 8
C[Si]1(C)OB(O)c2ccc(Cl)cc21 | 64

Each compound was assayed on Escherichia coli (assay: Antibacterial activity against Escherichia coli ATCC 25922 measured after 18 hrs by CLSI broth dilution method). Conditions: ATCC 25922, 18 h.
Format: functional
Outline: as §2

MIC [µg/mL] | Compound
> 400 | C[Si]1(C)OB(O)c2cc(F)c(C=O)c(F)c21
> 400 | C[Si]1(C)OB(O)c2cc(F)c(CO)c(F)c21

Second part, the compound before the results:

Compound | MIC [µg/mL]
C[Si]1(C)OB(O)c2ccc(F)cc21 | 400 (≈ 2040 µM)
C[Si]1(C)OB(O)c2cc(C=O)cc(F)c21 | > 400
C[Si]1(C)OB(O)c2cc(B(O)O)cc(F)c21 | > 400
C[Si]1(C)OB(O)c2ccc(Cl)cc21 | 400 (≈ 1880 µM)

These compounds were tested on Staphylococcus aureus (assay: Bactericidal activity against Staphylococcus aureus ATCC 6538P measured after 18 hrs by CLSI broth dilution method). Conditions: not given.
Format: functional
Outline: (§5)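 Strains stored at -80 °C and subcultured twice on tryptic soy agar before testing. Compounds dissolved in DMSO. […] MBC then determined per CLSI recommendations.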

Compound | MBC [µg/mL]
C[Si]1(C)OB(O)c2ccc(F)cc21 | 400 (≈ 2040 µM)
C[Si]1(C)OB(O)c2cc(C=O)cc(F)c21 | 100 (≈ 446 µM)
C[Si]1(C)OB(O)c2cc(B(O)O)cc(F)c21 | 400 (≈ 1670 µM)
C[Si]1(C)OB(O)c2ccc(Cl)cc21 | 400 (≈ 1880 µM)

What follows are compounds tested on Staphylococcus epidermidis (assay: Bactericidal activity against Staphylococcus epidermidis ATCC 12228 measured after 18 hrs by CLSI broth dilution method). Conditions: ATCC 12228, 18 h.
Format: functional
Outline: as §5

Compound | MBC [µg/mL]
C[Si]1(C)OB(O)c2cc(C=O)cc(F)c21 | 200 (≈ 893 µM)
C[Si]1(C)OB(O)c2cc(B(O)O)cc(F)c21 | 400 (≈ 1670 µM)
C[Si]1(C)OB(O)c2ccc(Cl)cc21 | 50 (≈ 235 µM)

Each compound was assayed on Candida albicans (assay: Antifungal activity against Candida albicans ATCC 90028 assessed as decrease in fungal cell growth at 0.78 to 12.5 mg/L incubated for 24 hrs by CLSI broth dilution method). Conditions: ATCC 90028, 24 h.
Format: functional
Outline: as §1

MIC [µg/mL] | Compound
> 400 | C[Si]1(C)OB(O)c2cc(F)c(C=O)c(F)c21
> 400 | C[Si]1(C)OB(O)c2cc(F)c(CO)c(F)c21

The next lines start with the compound.

Compound | MIC [µg/mL]
C[Si]1(C)OB(O)c2ccc(F)cc21 | 25 (≈ 128 µM)
C[Si]1(C)OB(O)c2cc(C=O)cc(F)c21 | 400 (≈ 1790 µM)
C[Si]1(C)OB(O)c2cc(B(O)O)cc(F)c21 | 400 (≈ 1670 µM)
C[Si]1(C)OB(O)c2ccc(Cl)cc21 | 12.5 (≈ 58.8 µM)

The compounds below were run on Acinetobacter baumannii (assay: Antibacterial activity against Acinetobacter baumannii ATCC 19606 assessed as fold reduction of MIC in presence of efflux pump inhibitor PAbetaN incubated for 18 hrs by broth microdilution method). Conditions: not given.
Format: functional
Outline: as §3

Compound | fold change (FC)
C[Si]1(C)OB(O)c2ccc(F)cc21 | 4
C[Si]1(C)OB(O)c2cc(C=O)cc(F)c21 | 4
C[Si]1(C)OB(O)c2cc(F)c(C=O)c(F)c21 | 4
C[Si]1(C)OB(O)c2cc(B(O)O)cc(F)c21 | 4
C[Si]1(C)OB(O)c2cc(F)c(CO)c(F)c21 | 2
C[Si]1(C)OB(O)c2ccc(Cl)cc21 | 16

The compounds below were run on Stenotrophomonas maltophilia (assay: Antibacterial activity against Stenotrophomonas maltophilia ATCC 13637 assessed as diameter of zone inhibition measured after 18 hrs by CLSI disc diffusion method). Conditions: not given.
Format: functional
Outline: as §4

Compound | diameter of the inhibition zone (DIZ)
C[Si]1(C)OB(O)c2ccc(F)cc21 | 12 mm
C[Si]1(C)OB(O)c2cc(C=O)cc(F)c21 | inactive
C[Si]1(C)OB(O)c2cc(F)c(C=O)c(F)c21 | 11 mm
C[Si]1(C)OB(O)c2cc(B(O)O)cc(F)c21 | inactive
C[Si]1(C)OB(O)c2cc(F)c(CO)c(F)c21 | inactive
C[Si]1(C)OB(O)c2ccc(Cl)cc21 | 19 mm

What follows are compounds tested on Pseudomonas aeruginosa (assay: Antibacterial activity against Pseudomonas aeruginosa ATCC 27853 assessed as diameter of zone inhibition measured after 18 hrs by CLSI disc diffusion method). Conditions: not given.
Format: functional, organism-based
Outline: as §4

Compound | diameter of the inhibition zone (DIZ)
C[Si]1(C)OB(O)c2ccc(F)cc21 | inactive
C[Si]1(C)OB(O)c2cc(C=O)cc(F)c21 | inactive
C[Si]1(C)OB(O)c2cc(F)c(C=O)c(F)c21 | inactive
C[Si]1(C)OB(O)c2cc(B(O)O)cc(F)c21 | inactive
C[Si]1(C)OB(O)c2cc(F)c(CO)c(F)c21 | inactive
C[Si]1(C)OB(O)c2ccc(Cl)cc21 | inactive

Each compound was assayed on Saccharomyces cerevisiae (assay: Antifungal activity against Saccharomyces cerevisiae ATCC 9763 diameter of zone inhibition incubated for 24 hrs by CLSI disc diffusion method). Conditions: not given.
Format: functional
Outline: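 Disc-diffusion run on Mueller-Hinton II agar with 2% glucose and 0.5 mg/L methylene blue, using compounds in DMSO. Yeast was precultured on Sabouraud dextrose agar (24–48 h, 30 °C). Zones read after 24 h at 35 °C.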

Compound | diameter of the inhibition zone (DIZ)
C[Si]1(C)OB(O)c2ccc(F)cc21 | 46 mm
C[Si]1(C)OB(O)c2cc(C=O)cc(F)c21 | inactive
C[Si]1(C)OB(O)c2cc(F)c(C=O)c(F)c21 | inactive
C[Si]1(C)OB(O)c2cc(B(O)O)cc(F)c21 | inactive
C[Si]1(C)OB(O)c2cc(F)c(CO)c(F)c21 | inactive
C[Si]1(C)OB(O)c2ccc(Cl)cc21 | 47 mm

Each compound was assayed on Serratia marcescens (assay: Antibacterial activity against Serratia marcescens ATCC 13880 assessed as fold reduction of MIC in presence of efflux pump inhibitor PAbetaN incubated for 18 hrs by broth microdilution method). Conditions: not given.
Format: functional
Outline: as §3

Compound | fold change (FC)
C[Si]1(C)OB(O)c2ccc(F)cc21 | 8
C[Si]1(C)OB(O)c2cc(C=O)cc(F)c21 | 8
C[Si]1(C)OB(O)c2cc(F)c(C=O)c(F)c21 | 4
C[Si]1(C)OB(O)c2cc(B(O)O)cc(F)c21 | 2
C[Si]1(C)OB(O)c2cc(F)c(CO)c(F)c21 | 4
C[Si]1(C)OB(O)c2ccc(Cl)cc21 | 16
